Source: PubChem (The Scripps Research Institute Molecular Screening Center)
STAT1 blocker: STAT1 signaling inhibition. NIH 3T3 STAT1-luciferase reporter, IFN-gamma, luminescence. inhibition, % at 5.5 µM. actives 0.35% (n = 200,000). AID 920;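 active = inhibition above a set limit, the mean inhibition across all tested compounds plus 3 SD, cut at about 34% in these data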;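 note: 0% = IFN-gamma with DMSO and 100% = IFN-gamma with 300 µM nifuroxazide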
STAT3 act-1: STAT3 signaling activation; U3A cells, IL-6 STAT3-luciferase reporter, luminescence; 100% = signal with IL-6 EC80 alone; activation (% of control), % at 5.6 µM; AID 871; actives 0.91% (n = 190,000);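 active = activation above the screen-wide mean of compound activation plus 3 SD, cut at about 130% in these data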;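 note: 0% = background luminescence of wells with medium and substrate only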
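Material: STAT1-lacking human U3A cells, STAT3 luciferase reporter | Benchmarks: IL-6-only wells as 100% reference | Probe or stimulus: IL-6 (33 ng/mL) | Timing: Compound 1 h, then IL-6 6 h at 37 °C | Detection: Luminescence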
STAT1 act-1: increases IFN-gamma driven STAT1 reporter signal; NIH 3T3 STAT1-luciferase reporter, luminescence; 100% = IFN-gamma alone, no compound; activation (% of control), % at 5.5 µM; actives 2.6% (n = 200,000); AID 932;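 active = activation above the screen-wide mean activation plus 3 SD, cut at about 130% in these data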;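 note: raw ratio to IFN-gamma control signal so 100% means no change and 0% no light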
STAT3 inh: inhibitors of IL-6 induced STAT3 signaling. actives 0.89% (n = 190,000). AID 862. U3A cells, IL-6 STAT3-luciferase reporter, luminescence; host cell line lacks STAT1. inhibition, % at 5.5 µM;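 active = inhibition above the mean inhibition across all screened compounds plus 3 SD, cut at about 44% in these data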;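 note: 0% = DMSO only wells and 100% = 100 µM nifuroxazide control wells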
STAT3 act-2: confirmation of STAT3 signaling activators; shares compounds with STAT3 act-1; U3A STAT3-luciferase reporter, IL-6 potentiation, luminescence; U3A cells lack STAT1; 100 means same as IL-6 alone; potentiation (% of control), % at 5.7 µM; actives 64% (n = 1,200); AID 1267;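 active = percent activation of the STAT3 luciferase reporter above a set limit taken from the earlier primary screen, cut at about 130% in these data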;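 note: 0% = background signal of medium plus substrate and 100% = median of IL-6 with DMSO wells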
NFkB act 2: counter-screen for STAT3 activators: NF-kappaB activation. shares compounds with STAT3 act-1. human cells, NF-kappaB reporter activation. activation (% of control), % at 5.7 µM. actives 11% (n = 1,200); in the data active = activation above about 120%;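 note: reporter induced by TNF-alpha stimulation; 100% = median of stimulated DMSO wells and 0% = no signal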
STAT1 act-2: STAT1 activation in STAT3 activator counter-screen | shares compounds with STAT3 act-1 | NIH 3T3 STAT1-luciferase reporter, IFN-gamma, luminescence | activation (% of control), % at 5.7 µM | actives 13% (n = 1,200) | AID 1318;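 active = activation above the solvent-only control well mean plus 3 SD, set per screening run, cut at about 120% in these data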;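 note: 100% = IFN-gamma with DMSO median signal so 100% means no change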
Active calls of the source: *; x = no result shown. The list is not random: actives were taken first. Their share in the collection is about 4.3%.

SMILES	STAT1 blocker	STAT3 act-1	STAT1 act-1	STAT3 inh	STAT3 act-2	NFkB act 2	STAT1 act-2
CC(C)Sc1nc2c([nH]c3ccccc32)c(=O)n1C	10	158*	91	-61	159*	92	87
O=C(CSc1nnc(-c2ccc(Br)cc2)n1CCc1ccccc1)NC1CCS(=O)(=O)C1 (stereo unspecified)	-2	99	101	1	x	x	x
Cc1ccc(N2C(=O)c3cccc4c(C(=O)O)ccc(c34)C2=O)cc1	-5	96	105	13	x	x	x
COc1cc(/C=C/C(=O)OCC(=O)N2CCc3ccccc3C2)ccc1O	6	89	95	13	x	x	x
Cn1c(/N=C/c2cc(Cl)ccc2O)nc2ccccc21	-4	157*	104	-54	130	109	90
COc1cc(OC)c(-c2nc3ccccc3s2)cc1OC	-9	149*	106	-51	154*	104	114
Cc1csc(NC(=O)CCCc2cccs2)n1	-16	102	114	2	x	x	x
O=S1(=O)CCN(OCc2ccc(Cl)cc2)CC1	-3	96	102	7	x	x	x
CCOc1cc(-c2noc(-c3cccnc3)n2)ccc1OC	-4	103	104	2	x	x	x
CSc1nc2ccc(NC(=O)C3=NNC(=O)CC3)cc2s1	-16	141*	114	-40	151*	104	100
Cc1ccc2nc(SCC(=O)Nc3cc([N+](=O)[O-])ccc3F)[nH]c2c1	12	139*	89	-53	139*	107	97
Cc1ccc2[nH]c(C)c(/C=N/Nc3nc4ccccc4s3)c2c1	-7	139*	106	-40	134*	104	101
O=C(Nc1ccc(N2CCCCC2)c(C(=O)O)c1)c1ccco1	3	102	98	2	x	x	x
COc1cccc(OCCCCSc2ncccn2)c1	0	100	100	6	x	x	x
Cn1cnnc1SCC(=O)Nc1ccc(OC(F)F)cc1	-6	101	104	6	x	x	x
CCOC(=O)C1=C(C)NC(SCC(N)=O)=C(C#N)C1c1cccs1 (stereo unspecified)	2	101	99	3	x	x	x
N/C(=N\OC(=O)COc1ccc2ccccc2c1Br)c1cccnc1	4	85	97	23	x	x	x
CCCn1c(=O)c(C(=O)Nc2ccccc2)c(O)c2ccccc21	-6	137*	104	-41	122	103	100
CC1CN(c2ccccc2)CCN1Cc1nc(Cc2ccccc2)no1 (stereo unspecified)	4	100	94	3	x	x	x
CCn1nc(C)c(CNC(=O)Nc2ccccc2C(=O)OC)c1C	10	97	91	6	x	x	x
Oc1c(-c2cc(-c3ccco3)[nH]n2)ccc2ccccc12	-18	164*	117	-76	166*	154*	116
NC(=O)NCCC1=CCCCC1	2	98	98	3	x	x	x
Cc1ccc(/C=N/NC(=O)CC2N=C(Cc3ccccc3)NNC2=O)cc1 (stereo unspecified)	-8	98	107	4	x	x	x
Oc1ccc(Br)cc1-c1cc(-c2ccco2)[nH]n1	-1	136*	101	-35	128	107	116
CC(C)Cc1cc(C(=O)Nc2cc(Cl)ccc2Cl)no1	-1	138*	100	-41	137*	112	116
SMILES	STAT1 blocker	STAT3 act-1	STAT1 act-1	STAT3 inh	STAT3 act-2	NFkB act 2	STAT1 act-2
O=C(O)C1Cc2[nH]cnc2C(c2ccccc2O)N1 (stereo unspecified)	7	143*	94	-48	172*	103	115
Cc1oc(-c2cccs2)nc1CN1CCN(Cc2ccc(F)c(F)c2)C(CCO)C1 (stereo unspecified)	-10	115	108	-12	x	x	x
CC(C)(C)n1nc2c(c1NC(=O)c1ccc(S(=O)(=O)N3CCCC3)cc1)CSC2	9	152*	92	-63	145*	108	95
Cc1c(Cl)ccc2c1NC(=O)[C@]21[C@@H]2C(=O)N(Cc3ccccc3)C(=O)[C@@H]2[C@@H]2CCCN21	-2	141*	102	-43	127	101	89
O=C1C=C(NCc2ccccc2)c2ccccc2C1=O	9	146*	90	-48	132	98	92
O=C(CN1CCN(c2ccccc2O)CC1)Nc1cccnc1Cl	-9	98	107	10	x	x	x
c1ccc2sc(Sc3ncnc4sccc34)nc2c1	-11	151*	110	-61	159*	97	102
CC(C)=C1C2C=CC1C(C(=O)Nc1cccc(C)c1)C2C(=O)O (stereo unspecified)	4	160*	96	-65	145*	100	97
CCOC(=O)N1CCN(CC(=O)Nc2c(C(=O)OC)[nH]c3ccccc23)CC1	1	105	99	-2	x	x	x
CSc1nsc(/C=C/Nc2ccc(C)cc2)c1C#N	0	137*	103	-45	136*	105	108
Fc1ccc2nc(Nc3nc4c(F)cccc4s3)sc2c1	-17	140*	116	-54	169*	120	130*
Cc1ccc(C)c(N=Nc2nc3ccccc3n2C)c1	-28	176*	126	-74	223*	154*	237*
Cc1ccc(Nc2nnc(SC/C(O)=C(\C#N)c3nc4ccccc4[nH]3)s2)c(C)c1	5	145*	96	-60	151*	106	89
CC(=O)Nc1cccc2c1C(=O)N(c1ccc(C)cc1)C2=O	-5	160*	108	-67	163*	114	121*
CC(NC(=O)COC(=O)/C=C/c1ccc(Cl)cc1)c1ccccc1 (stereo unspecified)	10	99	92	6	x	x	x
COc1ccc(OC)c(-c2cc(C(=O)Nc3cc(C)n(Cc4ccc(Cl)cc4)n3)no2)c1	-5	114	105	-15	x	x	x
Oc1ccc(O)c(-c2cnns2)c1	13	98	88	6	x	x	x
CNC(=O)CSc1nc2c([nH]c3ccccc32)c(=O)n1CCOC	14	141*	87	-52	150*	98	91
[O-]c1c[n+](-c2ccc(-[n+]3cc([O-])on3)cc2)no1	-1	97	101	6	x	x	x
CCOc1ccccc1CN1CCN(Cc2cc3ccccc3[nH]2)CC1CCO (stereo unspecified)	20	136*	81	-36	150*	98	94
O=C(c1ccc(Cl)c([N+](=O)[O-])c1)N1CCN(Cc2ccc3c(c2)OCO3)CC1	0	103	98	3	x	x	x
O=C(N/N=C/C(Br)=C/c1ccccc1)c1cc(-c2ccco2)[nH]n1	-5	101	105	5	x	x	x
COc1ccccc1CNC(=O)C1(NC(=O)Nc2ccc(C)cc2)CCCCC1	6	102	96	3	x	x	x
Cc1cccc(NC(=O)CNC(=O)COc2cc(F)ccc2[N+](=O)[O-])c1C	-1	99	99	3	x	x	x
